According to PubChem BioAssay AID588734 (Vanderbilt Specialized Chemistry Center, 2011):
Calls of active or inactive are those of the source.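 Rule for the calls: active = compound moving the glutamate curve by at least twofold either way, or glutamate peak under 75% or over 125%; inactive = the rest.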

Molecular target: Metabotropic glutamate receptor 4 (Rattus norvegicus) (UniProt P31423)
Experiment: rat mGlu4 allosteric modulation, glutamate curve shift, profiling panel, selectivity assay for mGlu5 PAM project, thallium flux, HEK/GIRK cells (AID 588734)
Conditions: glutamate CRC shift, at 10 µM; Emax: measured here: glutamate max response with compound
Method in brief: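 System: HEK/GIRK cells with rat mGlu4; incubation: dye loading for 45 min at 37 °C; signal: thallium flux fluorescence slope; measure: glutamate EC50 ratio, untreated over compound-treated; benchmarks: compound-free glutamate curve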

Chain of Metabotropic glutamate receptor 4 (Rattus norvegicus) (P31423 whole entry, looked up): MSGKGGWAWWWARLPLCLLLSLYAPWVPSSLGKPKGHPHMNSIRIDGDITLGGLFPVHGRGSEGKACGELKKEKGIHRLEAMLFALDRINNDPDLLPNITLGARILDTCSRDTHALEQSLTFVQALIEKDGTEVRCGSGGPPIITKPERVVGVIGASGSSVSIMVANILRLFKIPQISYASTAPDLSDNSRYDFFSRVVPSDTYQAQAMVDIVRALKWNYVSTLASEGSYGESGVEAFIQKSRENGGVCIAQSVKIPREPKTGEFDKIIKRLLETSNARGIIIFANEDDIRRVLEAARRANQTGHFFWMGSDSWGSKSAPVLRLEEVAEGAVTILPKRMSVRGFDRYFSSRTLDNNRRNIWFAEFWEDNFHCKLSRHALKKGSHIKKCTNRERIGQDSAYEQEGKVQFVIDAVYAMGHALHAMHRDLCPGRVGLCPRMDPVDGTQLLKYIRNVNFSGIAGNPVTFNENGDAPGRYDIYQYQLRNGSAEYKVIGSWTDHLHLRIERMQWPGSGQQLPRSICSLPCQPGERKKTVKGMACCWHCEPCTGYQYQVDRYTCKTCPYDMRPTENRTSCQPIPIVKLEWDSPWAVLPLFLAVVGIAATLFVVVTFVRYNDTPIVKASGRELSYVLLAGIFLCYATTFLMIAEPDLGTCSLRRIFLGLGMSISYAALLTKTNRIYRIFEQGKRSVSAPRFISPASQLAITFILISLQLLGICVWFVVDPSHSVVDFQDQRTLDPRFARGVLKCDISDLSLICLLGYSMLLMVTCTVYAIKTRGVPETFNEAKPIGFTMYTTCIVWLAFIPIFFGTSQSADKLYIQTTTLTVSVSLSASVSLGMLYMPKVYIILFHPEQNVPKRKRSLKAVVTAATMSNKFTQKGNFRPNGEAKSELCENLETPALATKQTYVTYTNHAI

SMILES	Emax	fold shift
C[C@@H](NC(=O)c1ccc(C#Cc2cccc(F)c2)cn1)C(C)(C)O	90%	0.88 (inactive)
CC1(NC(=O)c2ccc(C#Cc3cccc(F)c3)cn2)COC1	93%	1 (inactive)
